Data taken from article PMC9978883 (Molecular Cancer Therapeutics, 2023).

Columns and labels:
[1] = system: LNCaP; test: Cell proliferation; type: cell-based; conditions: Homo sapiens, 72 h, read-out: Growth inhibitory IC50, LNCaP
[2] = system: PC3; test: Cell proliferation; type: cell-based; conditions: Homo sapiens, PC-3, 72 h, read-out: Growth inhibitory IC50, PC3
[3] = system: WPMY; test: Cell proliferation; type: cell-based; conditions: Homo sapiens, 72 h, read-out: Growth inhibitory IC50, WPMY
[4] = system: VCaP; test: Cell proliferation; type: cell-based, human; conditions: for IC50: Homo sapiens, VCaP, 72 h, read-out: Growth inhibitory IC50, VCaP
[5] = system: DU145; test: Cell proliferation; type: cell-based; conditions: Homo sapiens, DU-145, 72 h, read-out: Growth inhibitory IC50, DU145
[6] = system: VCaP cells; test: Cell necrosis and apoptosis, PI/Hoechst 33342 flow cytometry; type: cell-based, human
[7] = system: VCaP cells; test: Cell-cycle determination by flow cytometry; type: cell-based, human; conditions: 5, 10, or 20 μmol/L, 24 hours
[8] = system: γ-H2A.X; test: γ-H2A.X Western blotting in VCaP cells; type: cell-based, human
[9] = system: VCaP xenograft tumors; test: VCaP xenograft in male SCID mice; type: in vivo
In short: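 Male SCID mice were implanted subcutaneously on the left abdomen with 4 × 10^6 VCaP cells. At about 100 mm3, mice were randomised, six per group. Dosing was 75 mg/kg i.p. once daily or 37.5 mg/kg by gavage twice daily; controls got solvent i.p. Plasma ALT and AST were measured by kit every 7 days. Endpoint was tumour volume >2 cm3. Data are mean ± SD, Dunnett test versus control.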

[10] = system: DU145-ERG
[11] = system: cleaved PARP1; test: Western blotting for cleaved PARP1 in VCaP cells; type: cell-based, human
[12] = target: T1, ERG (Homo sapiens, UniProt P11308); test: Surface plasmon resonance, ERG; type: binding; conditions: SPR
T1 sequence (P11308 1-479): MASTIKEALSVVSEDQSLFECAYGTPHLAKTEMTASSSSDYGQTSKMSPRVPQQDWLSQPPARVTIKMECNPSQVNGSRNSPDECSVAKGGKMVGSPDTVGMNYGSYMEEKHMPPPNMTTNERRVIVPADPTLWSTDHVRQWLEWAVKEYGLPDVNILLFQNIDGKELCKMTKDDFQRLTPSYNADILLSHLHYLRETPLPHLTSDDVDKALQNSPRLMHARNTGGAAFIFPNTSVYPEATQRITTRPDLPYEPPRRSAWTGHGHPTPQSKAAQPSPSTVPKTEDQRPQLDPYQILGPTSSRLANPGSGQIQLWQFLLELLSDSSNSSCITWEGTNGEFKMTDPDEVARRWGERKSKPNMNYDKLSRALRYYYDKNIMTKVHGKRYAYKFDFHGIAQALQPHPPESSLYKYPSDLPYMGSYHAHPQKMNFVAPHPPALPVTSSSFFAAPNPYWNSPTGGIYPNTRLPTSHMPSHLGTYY

[13] = system: AIF mRNA; test: RT-qPCR for AIF mRNA on VCaP cells; type: cell-based, human; conditions: 2 or 5 μmol/L, 12 or 24 hours
[14] = system: AIF; test: AIF Western blot in VCaP cells; type: cell-based, human
[15] = system: DU145 vector; test: Cell proliferation on DU145 vector control cells; type: cell-based; conditions: Homo sapiens, DU-145, read-out: IC50, DU145 vector
[16] = target: T2, interaction between ERG and PARP1 (Homo sapiens, UniProt P11308); type: cell-based; conditions: 0.5 or 1 μmol/L, 2 hours, DU145-ERG
T2 sequence (P11308 1-479): T1 sequence (P11308 1-479)

[17] = target: T3, ALDH1 (Homo sapiens, UniProt P00352); test: Surface plasmon resonance, ALDH1; type: binding
T3 sequence (P00352 1-501): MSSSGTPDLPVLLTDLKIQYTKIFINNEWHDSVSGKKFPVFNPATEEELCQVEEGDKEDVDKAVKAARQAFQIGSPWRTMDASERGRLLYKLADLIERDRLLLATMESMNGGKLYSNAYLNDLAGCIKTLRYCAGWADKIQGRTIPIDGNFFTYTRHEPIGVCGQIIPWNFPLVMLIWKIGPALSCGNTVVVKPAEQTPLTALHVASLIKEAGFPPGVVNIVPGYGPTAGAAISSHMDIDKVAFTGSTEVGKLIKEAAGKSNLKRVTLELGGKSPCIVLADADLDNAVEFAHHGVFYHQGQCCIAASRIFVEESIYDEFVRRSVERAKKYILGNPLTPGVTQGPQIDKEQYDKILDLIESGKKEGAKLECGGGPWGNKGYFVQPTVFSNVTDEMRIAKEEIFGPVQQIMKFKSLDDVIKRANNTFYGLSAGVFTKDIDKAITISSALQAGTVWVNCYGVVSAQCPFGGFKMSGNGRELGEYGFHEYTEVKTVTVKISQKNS

[18] = target: STAT3 (Homo sapiens, UniProt P40763); test: Surface plasmon resonance, STAT3; type: binding
[19] = NFZ-treated groups, every 7 days

STAT3, sequence (P40763 whole entry): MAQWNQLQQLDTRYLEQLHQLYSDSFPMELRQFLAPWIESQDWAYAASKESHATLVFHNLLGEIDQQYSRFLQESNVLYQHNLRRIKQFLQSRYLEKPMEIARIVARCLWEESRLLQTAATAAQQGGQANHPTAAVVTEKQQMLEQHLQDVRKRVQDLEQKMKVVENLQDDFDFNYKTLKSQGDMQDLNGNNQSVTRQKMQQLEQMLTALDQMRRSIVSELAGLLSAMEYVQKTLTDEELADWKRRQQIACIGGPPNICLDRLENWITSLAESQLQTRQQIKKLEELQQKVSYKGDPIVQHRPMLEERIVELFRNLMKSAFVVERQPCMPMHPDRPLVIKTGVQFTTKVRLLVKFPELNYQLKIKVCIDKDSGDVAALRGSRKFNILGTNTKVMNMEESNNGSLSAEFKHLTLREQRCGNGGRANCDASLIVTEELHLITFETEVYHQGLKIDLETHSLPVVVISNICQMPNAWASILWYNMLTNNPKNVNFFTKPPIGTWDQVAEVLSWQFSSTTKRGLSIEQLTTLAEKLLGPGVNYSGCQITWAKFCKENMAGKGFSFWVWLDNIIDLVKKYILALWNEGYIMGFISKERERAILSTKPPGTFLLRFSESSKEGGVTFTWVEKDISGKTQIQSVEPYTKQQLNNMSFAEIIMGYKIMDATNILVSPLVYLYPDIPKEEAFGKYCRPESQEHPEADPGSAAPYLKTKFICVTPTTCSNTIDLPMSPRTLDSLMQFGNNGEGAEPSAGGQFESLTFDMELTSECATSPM

Row | IC50 [1] [µM] | IC50 [2] [µM] | IC50 [4] [µM] | IC50 [5] [µM] | SMILES | IC50 [3] [µM] | other results
1 | 33 ± 3.11 | 27 ± 2 | > 30 | 22.6 ± 2.93 | CCN(CC)C(=S)SSC(=S)N(CC)CC [Disulfiram] | 23.3 ± 0.49 | 
2 | 0.23 ± 0.08 | 0.29 ± 0.07 | 0.23 ± 0.05 | 0.16 ± 0.05 | CC(=O)c1cc2c(o1)C(=O)c1ccccc1C2=O [Napabucasin] | 0.25 ± 0.01 | 
3 | > 30 | 3.87 ± 0.35 | 13.9 ± 1.12 | 27.7 ± 1.11 | CSCC1CN(/N=C/c2ccc([N+](=O)[O-])o2)C(=O)O1 (stereo not shown) [Nifuratel] | 26.6 ± 0.13 | 
4 | > 30 | > 30 | > 30 | > 30 | CC1CS(=O)(=O)CCN1/N=C/c1ccc([N+](=O)[O-])o1 (stereo not shown) [Nifurtimox] | > 30 | 
5 |  |  |  |  | O=C(c1cc(Cc2n[nH]c(=O)c3ccccc23)ccc1F)N1CCN(C(=O)C2CC2)CC1 [Olaparib, olaparib] |  | Effect of olaparib on NFZ-induced necrotic cells (Q1 and Q2) ([6]; olaparib and NFZ combination group versus NFZ): reduced the number of necrotic cells; Effect of olaparib on NFZ-induced γ-H2A.X ([8]; 10 μmol/L OLP with NFZ): counteracted this effect of NFZ; Effect of olaparib on NFZ-induced PARP1 cleavage ([11]; 10 μmol/L OLP with NFZ): not altered; Effect of olaparib on NFZ-induced AIF release ([14]; 10 μmol/L olaparib with NFZ): reduced; Effect of olaparib on NFZ-mediated growth inhibition ([4]; 5 μmol/L NFZ with 20 μmol/L olaparib): completely abrogated the inhibitory effects of NFZ; Effect of olaparib on NFZ-mediated growth inhibition ([4]; 5 μmol/L NFZ with 0.5, 1.0, or 20 μmol/L OLP): blocked NFZ-mediated growth inhibition

Row | SMILES | IC50 [1] [µM] | IC50 [2] [µM] | IC50 [4] [µM] | IC50 [5] [µM] | IC50 [3] [µM] | other results
6 | O=C(N/N=C/c1ccc([N+](=O)[O-])o1)c1ccc(O)cc1 [NFZ, Nifuroxazide] | 13.4 ± 2.66 | 3.62 ± 0.51 | 2.65 ± 0.08 | 5.12 ± 0.63 | 4.53 ± 0.12 | Dead cells along the PI axis (Q1 and Q2) ([6]; 5, 10, or 20 μmol/L, VCaP): significantly higher than that in the DMSO group; Proportion of cells in the G1–G0 phase [7]: increased with the increasing NFZ concentrations; γ-H2A.X expression ([8]; 2 or 5 μmol/L, different times, VCaP): increased; Plasma ALT [9, 19]: fluctuated within a normal range; Plasma AST [9, 19]: fluctuated within a normal range; Weight loss of mice ([9]; NFZ-treated versus vehicle): significantly less than that of mice treated with vehicle; Toxicity by observation ([9]; gavage or i.p.): did not show obvious toxicity; Reduction of NFZ inhibition on DU145-ERG by addition of olaparib ([10]; 10 μmol/L OLP): at least 10 fold; Difference in IC50 between DU145-ERG and DU145 vector ([10]; p < 0.0001): at least sevenfold; PARP1 cleavage ([11]; 2 or 5 μmol/L, VCaP): increased PARP1 cleavage; Binding pattern with ERG [12]: fast binding and fast dissociation; AIF mRNA expression [13]: increased the expression of AIF; AIF protein ([14]; 2 or 5 μmol/L, within 30 minutes, VCaP): rapidly released AIF; IC50 [15]: 7.68 ± 0.211 µM; Amount of PARP1 bound to ERG [16]: reduced the amount of PARP1 bound to ERG; Kd [17]: 22.2 µM; Binding pattern with ALDH1 ([17]; SPR): fast binding/fast dissociation; Kd [18]: 22.8 µM; Binding pattern with STAT3 ([18]; SPR): fast binding/fast dissociation
7 | O=C(N/N=C/c1ccc([N+](=O)[O-])o1)c1cc([N+](=O)[O-])cc([N+](=O)[O-])c1O [Nifursol] | > 30 | > 30 | > 30 | > 30 | > 30 | 
